This note sets out measurements from ChEMBL document CHEMBL1145927 (J Med Chem, 2003).

pIC50: −log10 of the molar value.

Assay [1] deals with T1, Prostaglandin G/H synthase 1 (Homo sapiens, UniProt P23219). Description: Compound was tested for in vitro inhibition of recombinant human Prostaglandin G/H synthase 1 (COX-1) by enzyme Assay.
The target of assay [2] is T1, Prostaglandin G/H synthase 1. Conditions: at 100 µM.
Assay [3] has as its target T2, Prostaglandin G/H synthase 2 (Homo sapiens, UniProt P35354).
T2 sequence (P35354 whole entry): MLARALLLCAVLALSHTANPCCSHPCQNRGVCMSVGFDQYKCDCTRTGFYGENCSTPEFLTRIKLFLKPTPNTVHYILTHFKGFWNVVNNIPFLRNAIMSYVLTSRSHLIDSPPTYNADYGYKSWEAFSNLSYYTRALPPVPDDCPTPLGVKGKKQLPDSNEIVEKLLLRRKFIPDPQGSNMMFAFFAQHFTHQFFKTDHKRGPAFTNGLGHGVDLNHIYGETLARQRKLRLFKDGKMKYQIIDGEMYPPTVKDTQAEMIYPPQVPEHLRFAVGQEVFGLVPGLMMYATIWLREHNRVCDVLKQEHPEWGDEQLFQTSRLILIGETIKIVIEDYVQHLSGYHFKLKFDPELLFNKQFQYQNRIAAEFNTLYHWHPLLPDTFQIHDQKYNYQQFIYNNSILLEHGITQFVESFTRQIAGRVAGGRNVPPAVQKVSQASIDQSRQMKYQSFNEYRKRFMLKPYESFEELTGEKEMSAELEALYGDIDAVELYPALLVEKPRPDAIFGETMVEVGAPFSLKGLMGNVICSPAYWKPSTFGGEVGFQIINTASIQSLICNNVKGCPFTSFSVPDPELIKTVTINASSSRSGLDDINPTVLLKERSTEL
Description: Compound was tested for the inhibition of recombinant human Prostaglandin G/H synthase 2 (COX-2) by enzyme Assay.

The target in assay [4] is T3, Prostaglandin G/H synthase 2 (Homo sapiens) (UniProt P35354).
T3 sequence (whole entry): T2 sequence (P35354 whole entry)
Conditions: at 1 µM.

For assay [5], the target named is T3, Prostaglandin G/H synthase 2 (Homo sapiens). As to conditions: at 10 µM.
Assay [6] deals with T1, Prostaglandin G/H synthase 1. Description: In vitro average percent inhibition of human prostaglandin G/H synthase 1 (COX-1) at a concentration of 100 uM. The gist of the method:
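Supplied recombinant human COX-1 (5 units) preincubated 2 min at 25 °C in 0.1 M Tris-HCl pH 8.0 with 5 mM EDTA, 2 mM phenol and heme; compound or DMSO added, 20 min at 25 °C; started with 10 mM arachidonic acid stock, 2 min at 37 °C; stopped with HCl, SnCl2 reduction; prostaglandins by EIA; percent inhibition versus solvent control.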

Assay [7] shares this target. The experiment in a line: In vitro average percent Inhibition of Prostaglandin G/H synthase 1 (COX-1) at a concentration of 100 uM determined in human whole blood by human whole blood (HWB) assay. Format: tissue-based.
In assay [8] the target is T3, Prostaglandin G/H synthase 2 (Homo sapiens). Description: In vitro average percent Inhibition of Prostaglandin G/H synthase 2 (COX-2) at a concentration of 10 uM determined human whole blood by human whole blood (HWB) assay. Summed up:
(§1)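 Heparinized whole blood from male or female donors free of aspirin/NSAIDs for 14 days, 1 mL aliquots pre-warmed 15 min at 37 °C, 5% CO2; compound in DMSO, duplicate wells; COX-2 induced by E. coli LPS added 4.5 h later, incubated 5 h; stopped on ice with 2 mM EGTA; plasma methanol-extracted, TXB2 by EIA; average of two donors.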

For assay [9], the target named is T1, Prostaglandin G/H synthase 1. Description: Compound was tested for the inhibition of recombinant human Prostaglandin G/H synthase 1 (COX-1).
The target in assay [10] is T2, Prostaglandin G/H synthase 2. Description: Compound was tested for the inhibition of recombinant human Prostaglandin G/H synthase 2 (COX-2).
The target in assay [11] is T4, Prostaglandin G/H synthase 1 (Ovis aries) (UniProt P05979).
T4 sequence (whole entry): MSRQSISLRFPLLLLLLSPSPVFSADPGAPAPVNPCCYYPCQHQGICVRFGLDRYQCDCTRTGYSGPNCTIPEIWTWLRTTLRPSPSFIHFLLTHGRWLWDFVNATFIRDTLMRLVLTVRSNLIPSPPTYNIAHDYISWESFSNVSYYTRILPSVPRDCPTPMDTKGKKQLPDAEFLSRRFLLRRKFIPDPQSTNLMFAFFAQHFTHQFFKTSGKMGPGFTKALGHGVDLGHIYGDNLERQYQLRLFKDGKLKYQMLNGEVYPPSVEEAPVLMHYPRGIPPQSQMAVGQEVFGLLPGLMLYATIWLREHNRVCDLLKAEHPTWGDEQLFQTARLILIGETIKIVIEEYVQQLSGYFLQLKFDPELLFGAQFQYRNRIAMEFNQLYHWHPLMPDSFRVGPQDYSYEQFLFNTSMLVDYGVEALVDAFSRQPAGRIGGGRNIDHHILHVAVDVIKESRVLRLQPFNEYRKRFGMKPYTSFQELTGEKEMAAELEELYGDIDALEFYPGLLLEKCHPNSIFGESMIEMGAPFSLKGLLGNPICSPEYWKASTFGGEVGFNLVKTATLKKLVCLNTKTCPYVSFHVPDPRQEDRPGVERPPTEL
Description: Compound was tested for in vitro inhibition of recombinant ovine Prostaglandin G/H synthase 1 (COX-1) at a concentration of 100 uM. The gist of the method: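 Supplied recombinant ovine COX-1 (5 units) preincubated 2 min at 25 °C in 0.1 M Tris-HCl pH 8.0 with 5 mM EDTA, 2 mM phenol and heme; compound or DMSO added, 20 min at 25 °C; started with 10 mM arachidonic acid stock, 2 min at 37 °C; stopped with HCl, SnCl2 reduction; prostaglandins by EIA; percent inhibition versus solvent control.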

Assay [12] concerns the target T3, Prostaglandin G/H synthase 2 (Homo sapiens). The experiment in a line: In vitro average percent Inhibition of Prostaglandin G/H synthase 2(COX-2) at a concentration of 1 uM determined in human whole blood by human whole blood (HWB) assay. Format: tissue-based. The gist of the method:
as §1

Assay [13] deals with T1, Prostaglandin G/H synthase 1. Description: In vitro average percent Inhibition of […] Prostaglandin G/H synthase 1 (COX-1) at a concentration of 100 uM determined by human whole blood (HWB) assay.
Assay [14] concerns the target T3, Prostaglandin G/H synthase 2 (Homo sapiens). The experiment in a line: In vitro average percent Inhibition of Prostaglandin G/H synthase 2 (COX-2) at a concentration of 10 uM determined by human whole blood (HWB) assay. Summed up:
as §1

For assay [15] the target is unchanged. As to conditions: Blood; at 1 µM.
Assay [16] deals with T1, Prostaglandin G/H synthase 1. Description: In vitro average percent Inhibition of inhibition of Prostaglandin G/H synthase 1 (COX-1) at a concentration of 100 uM in human whole blood by human whole blood assay. Format: tissue-based.
The target of assay [17] is T3, Prostaglandin G/H synthase 2 (Homo sapiens). Conditions: Blood; at 10 µM.
Assay [18] concerns the target T1, Prostaglandin G/H synthase 1. The experiment in a line: In vitro average percent uM in human whole blood by human whole blood assay. As to conditions: concentration not given here. Type of assay: tissue-based.
Assay [19] shares this target. The experiment in a line: Compound was tested for in vitro Prostaglandin G/H synthase 1 (COX-1) idetermined in human whole blood by human whole blood assay. Type of assay: tissue-based. Summed up: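 Heparinised (20 U/mL) whole blood from non-fasted donors free of aspirin/NSAIDs for 14 days, 1 mL aliquots, pre-warmed 15 min at 37 °C, 5% CO2 on a rotating shaker. DMSO-diluted compound added in duplicate; incubation ended 30 min after A23187 by ice and 2 mM EGTA (final). Plasma methanol-extracted, TXB2 by EIA; average of two donors.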

For assay [20], the target named is T2, Prostaglandin G/H synthase 2. The experiment in a line: Compound was tested for the inhibition of human Prostaglandin G/H synthase 2 (COX-2) in human whole blood. Type of assay: tissue-based.
The target in assay [21] is T1, Prostaglandin G/H synthase 1. Description: In vitro average percent Inhibition of Prostaglandin G/H synthase 1 (COX-1) at a concentration of 100 uM in human whole blood by human whole blood assay. Format: tissue-based.
The target is the same in assay [22]. The experiment in a line: In vitro average percent Inhibition of Prostaglandin G/H synthase 1 (COX-1) at a concentration of 100 uM determined in human whole blood assay by human whole blood (HWB) assay. Type of assay: tissue-based.
Assay [23] deals with T3, Prostaglandin G/H synthase 2 (Homo sapiens). The experiment in a line: In vitro average percent Inhibition of Prostaglandin G/H synthase 2 (COX-2) at a concentration of 1 uM determined in human whole blood by human whole blood assay. Type of assay: tissue-based. The gist of the method:
as §1

Assay [24] has the same target. Description: In vitro average percent Inhibition of Prostaglandin G/H synthase 2 (COX-2) at a concentration of 10 uM determined in human whole blood by human whole blood assay. Format: tissue-based. Summed up: as §1
Assay [25] addresses T1, Prostaglandin G/H synthase 1. Description: Compound was tested for the inhibition of human Prostaglandin G/H synthase 1 (COX-1) in human whole blood. Format: tissue-based.

T1 sequence (P23219 whole entry): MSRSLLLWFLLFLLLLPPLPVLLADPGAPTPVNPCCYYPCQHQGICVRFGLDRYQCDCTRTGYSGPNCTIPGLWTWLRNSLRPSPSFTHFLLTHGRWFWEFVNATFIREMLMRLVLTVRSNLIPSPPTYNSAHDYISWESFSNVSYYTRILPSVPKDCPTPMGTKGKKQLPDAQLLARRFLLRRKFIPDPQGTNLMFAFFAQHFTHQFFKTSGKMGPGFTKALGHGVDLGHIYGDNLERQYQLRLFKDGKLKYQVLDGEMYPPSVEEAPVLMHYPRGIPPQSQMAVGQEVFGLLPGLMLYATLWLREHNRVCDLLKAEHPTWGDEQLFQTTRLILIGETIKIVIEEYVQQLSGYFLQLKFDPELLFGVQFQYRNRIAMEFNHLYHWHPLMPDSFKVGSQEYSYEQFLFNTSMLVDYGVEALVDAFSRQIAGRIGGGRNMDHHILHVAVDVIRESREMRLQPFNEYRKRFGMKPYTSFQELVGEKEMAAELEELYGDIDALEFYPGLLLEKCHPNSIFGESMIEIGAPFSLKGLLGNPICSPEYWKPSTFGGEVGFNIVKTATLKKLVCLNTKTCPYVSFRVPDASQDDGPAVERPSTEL

By pIC50 is commonly meant −log10 of the IC50, conventionally taken in molar units. For orientation: inhibition means how much of the control response was suppressed. As for `CS(=O)(=O)c1ccc(-c2cc3c(cc2C=C2CCCCC2)OCO3)cc1`, the pIC50 in assay [1] is < 4.00; in [3], 7.15. Moreover, the inhibition in [2] came out at 0%; in [4], 90%; in assay [5] it was 90%; in assay [6], 50%.
Turning to `CS(=O)(=O)c1ccc(-c2ccccc2C(=O)c2cccc(F)c2)cc1`, the inhibition in [7] amounted to 45%; in assay [8], 40%.
As for `CS(=O)(=O)c1ccc(-c2cc3c(cc2C=C2CCCCCC2)OCO3)cc1`, the pIC50 is < 4.00 in assay [9] and 6.70 in assay [10]. Further, the inhibition in [11] came to 0%; in [4], 100%; in [5] it was 100%; in [6] it was 35%.
Consider `CS(=O)(=O)c1ccc(-c2cc3c(cc2-c2cc(F)cc(F)c2)OCO3)cc1`, for which the values for the inhibition in assay [12], in assay [13] and in assay [14] were 0%, 65% and 35%, respectively.
In the case of `COc1cc(Cc2cc(F)cc(F)c2)c(-c2ccc(S(C)(=O)=O)cc2)cc1OC`, the inhibition was 0% in assay [7] and 15% in assay [14].
Regarding `CS(=O)(=O)c1ccc(-c2cc3c(cc2Cc2cc(F)cc(F)c2)OCO3)cc1`, the inhibition is 15% in assay [15]; 70% in [16]; 40% in [17]; 15% in assay [11]; 90% in [4]; 90% in [5].
With `Cc1cccc(C(=O)c2cc3c(cc2-c2ccc(S(C)(=O)=O)cc2)OCO3)c1`, the inhibition in assay [15] worked out at 40%; in [18] it was 95%; in [17], 85%; in [11], 0%; in [4], 10%; in assay [5], 40%.
Consider `CS(=O)(=O)c1ccc(-c2cc3c(cc2Cc2ccccc2)OCO3)cc1`, for which the figures for the pIC50 in assay [19] and in assay [20] were 4.22 and 5.00, respectively. In addition, the inhibition in assay [2] turned out to be 0%; in [17], 50%; in [4], 85%; in assay [5] it was 85%; in [6] it was 65%.
As to `Cc1ccc(Cc2cc3c(cc2-c2ccc(S(C)(=O)=O)cc2)OCO3)cc1`, the inhibition was determined as 0% in assay [15]; 45% in assay [21]; 10% in assay [17]; 25% in assay [11]; 50% in assay [4]; 80% in [5].
For `CS(=O)(=O)c1ccc(-c2ccccc2C=C2CCCCC2)cc1`, in assay [22], the inhibition turned out to be 60%.
Regarding `CS(=O)(=O)c1ccc(-c2cc3c(cc2CCCc2ccccc2)OCO3)cc1`, the inhibition in [23] is 15%; in assay [24] it was 35%; in [2], 10%; in assay [4] it was 15%; in [5], 0%; in assay [6], 65%.
With `CS(=O)(=O)c1ccc(-c2cc3c(cc2C(=O)c2cccc(F)c2)OCO3)cc1`, the pIC50 in assay [20] is 6.00; in [25], 4.70. The inhibition in assay [6] was found to be 50%.
`CS(=O)(=O)c1ccc(-c2cc3c(cc2Cc2cc(F)cc(F)c2)OCCO3)cc1`: the inhibition in assay [7] came to 70%; in [14], 40%.
Regarding `NS(=O)(=O)c1ccc(-c2cc3c(cc2Cc2ccccc2)OCO3)cc1`, the pIC50 in assay [9] is 4.60; in [10] it was 7.30; in assay [25], 4.22. Also, the inhibition was 90% in assay [7], 90% in [2], 85% in assay [4] and 90% in assay [5].
